Measurements: ChEMBL document CHEMBL1155468, “Syntheses and evaluation of anticonvulsant profile and teratogenicity of novel amide derivatives of branched aliphatic carboxylic acids with 4-aminobenzensulfonamide” (J Med Chem, 2010)
Active and inactive are the calls of the source. The rule behind the calls is not given here.

Key:
[1] = system: Mus musculus; test: Teratogenic effect in SWV mouse assessed as live fetuses at 537 mg/kg, ip administered on morning of day 8 of gestation; type: toxicity, organism-based; set-up: dose 537 mg/kg, route intraperitoneal; settings: in vivo
[2] = system: Mus musculus; test: Neurotoxicity in CF1 albino mouse assessed as motor impairment at 300 mg/kg, ip after 0.5 hrs; type: toxicity, organism-based; set-up: dose 300 mg/kg, route intraperitoneal; settings: in vivo
[3] = system: Mus musculus; test: Anticonvulsant activity in CF1 albino mouse assessed as inhibition of subcutaneous pentylenetetrazole-induced seizures at 300 mg/kg, ip after 4 hrs; type: functional, organism-based; set-up: dose 300 mg/kg
How it was run: (§1)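 Adult male CF no. 1 albino mice (18-25 g) dosed ip with compound suspended in 0.5% methylcellulose (0.01 mL/g). Convulsant: pentylenetetrazol dissolved in 0.9% saline as a 0.85% solution for mice, given subcutaneously.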

[4] = system: Mus musculus; test: Anticonvulsant activity in CF1 albino mouse assessed as inhibition of subcutaneous pentylenetetrazole-induced seizures at 300 mg/kg, ip after 0.5 hrs; type: functional, organism-based; set-up: dose 300 mg/kg; how it was run: as §1
[5] = system: Mus musculus; test: Teratogenic effect in SWV mouse assessed as fetuses with neural tube deffects at 164 mg/kg, ip administered on morning of day 8 of gestation; type: toxicity, organism-based; set-up: dose 164 mg/kg, route intraperitoneal; settings: in vivo
[6] = system: Mus musculus; test: Anticonvulsant activity in CF1 albino mouse assessed as inhibition of subcutaneous pentylenetetrazole-induced seizures at 100 mg/kg, ip after 0.5 hrs; type: functional, organism-based; set-up: dose 100 mg/kg; how it was run: as §1
[7] = system: Mus musculus; test: Anticonvulsant activity in CF1 albino mouse assessed as inhibition of maximal electroshock-induced seizures at 100 mg/kg, ip after 0.5 hrs; type: functional, organism-based; set-up: dose 100 mg/kg
How it was run: (§2)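 Test compounds suspended in 0.5% methylcellulose and given ip to adult male CF no. 1 albino mice (18-25 g) at 0.01 mL/g body weight before maximal electroshock challenge.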

[8] = system: Mus musculus; test: Neurotoxicity in CF1 albino mouse assessed as motor impairment at 100 mg/kg, ip after 4 hrs; type: toxicity, organism-based; set-up: dose 100 mg/kg, route intraperitoneal; settings: in vivo
[9] = system: Mus musculus; test: Teratogenic effect in SWV mouse assessed as resorptions at 805 mg/kg, ip administered on morning of day 8 of gestation; type: toxicity, organism-based; set-up: dose 805 mg/kg, route intraperitoneal; settings: in vivo
[10] = system: Mus musculus; test: Neurotoxicity in CF1 albino mouse assessed as motor impairment at 300 mg/kg, ip after 4 hrs; type: toxicity, organism-based; set-up: dose 300 mg/kg, route intraperitoneal; settings: in vivo
[11] = system: Mus musculus; test: Anticonvulsant activity in CF1 albino mouse assessed as inhibition of maximal electroshock-induced seizures at 30 mg/kg, ip after 0.5 hrs; type: functional, organism-based; set-up: dose 30 mg/kg; how it was run: as §2
[12] = system: Mus musculus; test: Anticonvulsant activity in CF1 albino mouse assessed as inhibition of subcutaneous pentylenetetrazole-induced seizures at 30 mg/kg, ip after 4 hrs; type: functional, organism-based; set-up: dose 30 mg/kg; how it was run: as §1
[13] = system: Mus musculus; test: Teratogenic effect in SWV mouse assessed as resorptions at 537 mg/kg, ip administered on morning of day 8 of gestation; type: toxicity, organism-based; set-up: dose 537 mg/kg, route intraperitoneal; settings: in vivo
[14] = system: Mus musculus; test: Anticonvulsant activity in CF1 albino mouse assessed as inhibition of maximal electroshock-induced seizures at 300 mg/kg, ip after 0.5 hrs; type: functional, organism-based; set-up: dose 300 mg/kg; how it was run: as §2
[15] = system: Mus musculus; test: Teratogenic effect in SWV mouse assessed as fetuses with neural tube deffects at 537 mg/kg, ip administered on morning of day 8 of gestation; type: toxicity, organism-based; set-up: dose 537 mg/kg, route intraperitoneal; settings: in vivo
[16] = system: Mus musculus; test: Anticonvulsant activity in CF1 albino mouse assessed as inhibition of subcutaneous pentylenetetrazole-induced seizures at 100 mg/kg, ip after 4 hrs; type: functional, organism-based; set-up: dose 100 mg/kg; how it was run: as §1
[17] = system: Mus musculus; test: Teratogenic effect in SWV mouse assessed as fetuses with neural tube deffects at 325 mg/kg, ip administered on morning of day 8 of gestation; type: toxicity, organism-based; set-up: dose 325 mg/kg, route intraperitoneal; settings: in vivo
[18] = system: Mus musculus; test: Anticonvulsant activity in CF1 albino mouse assessed as inhibition of subcutaneous pentylenetetrazole-induced seizures at 30 mg/kg, ip after 0.5 hrs; type: functional, organism-based; set-up: dose 30 mg/kg; how it was run: as §1
[19] = system: Mus musculus; test: Neurotoxicity in CF1 albino mouse assessed as motor impairment at 30 mg/kg, ip after 4 hrs; type: toxicity, organism-based; set-up: dose 30 mg/kg, route intraperitoneal; settings: in vivo
[20] = system: Mus musculus; test: Teratogenic effect in SWV mouse assessed as resorptions at 325 mg/kg, ip administered on morning of day 8 of gestation; type: toxicity, organism-based; set-up: dose 325 mg/kg, route intraperitoneal; settings: in vivo
[21] = system: Mus musculus; test: Anticonvulsant activity in CF1 albino mouse assessed as inhibition of maximal electroshock-induced seizures at 300 mg/kg, ip after 4 hrs; type: functional, organism-based; set-up: dose 300 mg/kg; how it was run: as §2
[22] = system: Mus musculus; test: Anticonvulsant activity in CF1 albino mouse assessed as inhibition of maximal electroshock-induced seizures at 30 mg/kg, ip after 4 hrs; type: functional, organism-based; set-up: dose 30 mg/kg; how it was run: as §2
[23] = system: Mus musculus; test: Teratogenic effect in SWV mouse assessed as live fetuses at 164 mg/kg, ip administered on morning of day 8 of gestation; type: toxicity, organism-based; set-up: dose 164 mg/kg, route intraperitoneal; settings: in vivo
[24] = system: Mus musculus; test: Neurotoxicity in CF1 albino mouse assessed as motor impairment at 100 mg/kg, ip after 0.5 hrs; type: toxicity, organism-based; set-up: dose 100 mg/kg, route intraperitoneal; settings: in vivo
[25] = system: Rattus norvegicus; test: Neurotoxicity in Sprague-Dawley rat assessed as motor impairment at 30 mg/kg, po after 0.25 to 4 hrs; settings: in vivo
[26] = system: Mus musculus; test: Neurotoxicity in CF1 albino mouse assessed as motor impairment at 30 mg/kg, ip after 0.5 hrs; type: toxicity, organism-based; set-up: dose 30 mg/kg, route intraperitoneal; settings: in vivo
[27] = system: Mus musculus; test: Teratogenic effect in SWV mouse assessed as live fetuses at 325 mg/kg, ip administered on morning of day 8 of gestation; type: toxicity, organism-based; set-up: dose 325 mg/kg, route intraperitoneal; settings: in vivo
[28] = system: Mus musculus; test: Teratogenic effect in SWV mouse assessed as resorptions at 164 mg/kg, ip administered on morning of day 8 of gestation; type: toxicity, organism-based; set-up: dose 164 mg/kg, route intraperitoneal; settings: in vivo
[29] = system: Mus musculus; test: Teratogenic effect in SWV mouse assessed as resorptions at 316 mg/kg, ip administered on morning of day 8 of gestation; type: toxicity, organism-based; set-up: dose 316 mg/kg, route intraperitoneal; settings: in vivo
How it was run: (§3)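 SWV inbred mice: two-month-old nulligravid females mated overnight with males and checked for vaginal plugs next morning; gestation onset taken as 10 p.m. the previous night. On gestation day 8.5 each dam got one ip injection, 0.55–2.7 mmol/kg, in 25% aqueous Cremophor EL (vehicle controls dosed alike), 10 μL/g body weight. Litters and implants tallied; resorptions and live fetuses reported as counts with percentages.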

[30] = system: Mus musculus; test: Teratogenic effect in SWV mouse assessed as fetuses with neural tube deffects at 522 mg/kg, ip administered on morning of day 8 of gestation; type: toxicity, organism-based; set-up: dose 522 mg/kg, route intraperitoneal; settings: in vivo
How it was run: (§4)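 Two-month-old nulligravid SWV females were mated overnight and checked for vaginal plugs the next morning; gestation onset was set at 10 p.m. the previous night. On gestation day 8.5, each dam received a single ip injection (0.55-2.7 mmol/kg range) or vehicle (25% aqueous Cremophor EL) at 10 μL/g body weight. Litters were scored for implants, resorptions, live and dead fetuses, and fetuses with neural tube defects.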

[31] = system: Mus musculus; test: Teratogenic effect in SWV mouse assessed as live fetuses at 316 mg/kg, ip administered on morning of day 8 of gestation; type: toxicity, organism-based; set-up: dose 316 mg/kg, route intraperitoneal; settings: in vivo; how it was run: as §3
[32] = system: Rattus norvegicus; test: Anticonvulsant activity in Sprague-Dawley rat assessed as inhibition of maximal electroshock-induced seizures at 30 mg/kg, po after 15 mins
[33] = system: Mus musculus; test: Teratogenic effect in SWV mouse assessed as resorptions at 783 mg/kg, ip administered on morning of day 8 of gestation; type: toxicity, organism-based; set-up: dose 783 mg/kg, route intraperitoneal; settings: in vivo; how it was run: as §3
[34] = system: Mus musculus; test: Teratogenic effect in SWV mouse assessed as dead fetuses at 522 mg/kg, ip administered on morning of day 8 of gestation; type: toxicity, organism-based; set-up: dose 522 mg/kg, route intraperitoneal; settings: in vivo
How it was run: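 Inbred SWV mice, which are susceptible to VPA-induced neural tube defects. Two-month-old nulligravid females were mated overnight and checked for vaginal plugs next morning; gestation onset was taken as 10 p.m. the prior night. On gestation day 8.5, each dam received a single ip dose (range 0.55-2.7 mmol/kg) in 25% aqueous Cremophor EL at 10 μL/g. Dead fetuses were counted per implants.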

[35] = system: Mus musculus; test: Teratogenic effect in SWV mouse assessed as live fetuses at 522 mg/kg, ip administered on morning of day 8 of gestation; type: toxicity, organism-based; set-up: dose 522 mg/kg, route intraperitoneal; settings: in vivo; how it was run: as §3
[36] = system: Rattus norvegicus; test: Anticonvulsant activity in Sprague-Dawley rat assessed as inhibition of maximal electroshock-induced seizures at 30 mg/kg, po after 30 mins
[37] = system: Mus musculus; test: Anticonvulsant activity in CF1 albino mouse assessed as inhibition of maximal electroshock-induced seizures at 100 mg/kg, ip after 4 hrs; type: functional, organism-based; set-up: dose 100 mg/kg; how it was run: as §2
[38] = system: Rattus norvegicus; test: Anticonvulsant activity in Sprague-Dawley rat assessed as inhibition of maximal electroshock-induced seizures at 30 mg/kg, po after 4 hrs
[39] = system: Mus musculus; test: Teratogenic effect in SWV mouse assessed as live fetuses at 159 mg/kg, ip administered on morning of day 8 of gestation; type: toxicity, organism-based; set-up: dose 159 mg/kg, route intraperitoneal; settings: in vivo; how it was run: as §4
[40] = system: Rattus norvegicus; test: Anticonvulsant activity in Sprague-Dawley rat assessed as inhibition of maximal electroshock-induced seizures at 30 mg/kg, po after 1 hr
[41] = system: Mus musculus; test: Teratogenic effect in SWV mouse assessed as resorptions at 159 mg/kg, ip administered on morning of day 8 of gestation; type: toxicity, organism-based; set-up: dose 159 mg/kg, route intraperitoneal; settings: in vivo; how it was run: as §3
[42] = system: Mus musculus; test: Teratogenic effect in SWV mouse assessed as live fetuses at 783 mg/kg, ip administered on morning of day 8 of gestation; type: toxicity, organism-based; set-up: dose 783 mg/kg, route intraperitoneal; settings: in vivo; how it was run: as §3
[43] = system: Mus musculus; test: Teratogenic effect in SWV mouse assessed as resorptions at 522 mg/kg, ip administered on morning of day 8 of gestation; type: toxicity, organism-based; set-up: dose 522 mg/kg, route intraperitoneal; settings: in vivo; how it was run: as §3

Row | Structure (SMILES) | Activity [2] | Activity [3] | Activity [4] | Activity [6] | Activity [7] | Activity [8] | Activity [10] | Activity [11] | Activity [12] | Activity [14] | Activity [16] | Activity [18] | Activity [19] | Activity [21] | Activity [22] | Activity [24] | Activity [26] | also measured
1 | CCC(CC(C)C)C(=O)Nc1ccc(S(N)(=O)=O)cc1 (stereo not given) | Non-toxic | inactive | inactive | inactive | inactive | Non-toxic | Non-toxic | inactive | inactive | inactive | inactive | inactive | Non-toxic | Active | inactive | Non-toxic | Non-toxic | Activity [1]: 3.8%; Activity [5]: 0.9%; Activity [9]: 100%; Activity [13]: 96.2%; Activity [15]: 50%; Activity [17]: 22.7%; Activity [20]: 49.6%; Activity [23]: 95.4%; Activity [25]: Non-toxic; Activity [27]: 50.4%; Activity [28]: 6.6%
2 | NS(=O)(=O)c1ccc(NC(=O)Cc2ccccc2)cc1 | Non-toxic | inactive | inactive | inactive | Active | Non-toxic | Non-toxic | inactive | inactive | Active | inactive | inactive | Non-toxic | Active | inactive | Non-toxic | Non-toxic | Activity [29]: 3.6%; Activity [30]: 3%; Activity [31]: 96.4%; Activity [32]: inactive; Activity [33]: 83.3%; Activity [34]: 1.8%; Activity [35]: 63.7%; Activity [36]: inactive; Activity [37]: Active; Activity [38]: Active; Activity [39]: 93.8%; Activity [40]: Active; Activity [41]: 6.2%; Activity [42]: 16.7%; Activity [43]: 34.5%
